HNF4A DNA FP – change in binding of human HNF4 alpha to DNA; P41235; HNF4a-FITC DNA binding, fluorescence polarization, 1 h; activity change, % at 10 µM; 360,000 tested, 0.3% active; AID 1224865; in the data active = activity change above about 30%, passing the limit was not always enough
Rin1 Abl inh – human Rin1-Abl interaction inhibition; AID 588664; TR-FRET Rin1/Abl binding, biochemical; inhibition, % at 7.35 µM; P00519+Q13671; 360,000 tested, 0.4% active; in the data active = inhibition above about 5%, passing the limit was not always enough
Neddylation inh – blocks human cullin neddylation | P61081+Q13564 | TR-FRET cullin neddylation, biochemical | inhibition, % at 25 µM | 360,000 tested, 0.58% active; in the data active = inhibition above about 36%
Rpn11 inh – Rpn11 (human) deubiquitinase inhibition | 360,000 tested, 0.59% active | inhibition, % at 20 µM | human 26S proteasome, Ub4-pepOG fluorescence polarization; 20S core pre-blocked with epoxomicin;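 active = inhibition at 20 µM, scaled to each plate's controls, above about 33%, limit read from the data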
Target sequence (O00487 whole entry, looked up): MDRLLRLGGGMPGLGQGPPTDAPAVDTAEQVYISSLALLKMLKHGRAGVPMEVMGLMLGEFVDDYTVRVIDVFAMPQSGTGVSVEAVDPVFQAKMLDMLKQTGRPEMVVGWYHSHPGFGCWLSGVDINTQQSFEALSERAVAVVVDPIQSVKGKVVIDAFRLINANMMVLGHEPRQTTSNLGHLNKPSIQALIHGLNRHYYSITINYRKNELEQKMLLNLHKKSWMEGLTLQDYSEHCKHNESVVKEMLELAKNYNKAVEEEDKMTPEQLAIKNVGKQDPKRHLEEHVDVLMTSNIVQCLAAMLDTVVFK
CSN deneddyl inh – blocks human CSN-mediated cullin deneddylation | Q92905 | Purified CSN, SCF-Nedd8-OG deneddylation, fluorescence polarization | inhibition, % at 12.5 µM | 360,000 tested, 0.38% active | AID 651999;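 active = pattern-corrected inhibition above about 35%, with an unprinted fluorescence ratio check between 0.5 and 1.5, limit read from the data, passing the limit was not always enough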;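 also: 0% = enzyme with substrate and 100% = substrate without enzyme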
Target sequence (Q92905 whole entry, looked up, one chain of several): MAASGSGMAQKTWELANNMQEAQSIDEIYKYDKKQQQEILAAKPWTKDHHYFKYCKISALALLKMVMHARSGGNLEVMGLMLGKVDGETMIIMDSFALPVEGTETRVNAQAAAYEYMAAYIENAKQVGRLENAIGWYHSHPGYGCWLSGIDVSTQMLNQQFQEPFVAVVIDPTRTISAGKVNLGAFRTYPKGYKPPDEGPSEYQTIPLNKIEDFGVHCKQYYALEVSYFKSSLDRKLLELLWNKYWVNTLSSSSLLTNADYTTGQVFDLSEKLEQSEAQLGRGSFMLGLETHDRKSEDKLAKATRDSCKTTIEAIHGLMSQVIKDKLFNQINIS
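Detection – fluorescence polarization · System – HEK293T-derived human Csn5 enzyme · Controls – substrate-only high control, full reaction low control · Timing – 90 min, room temperature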
TPT1 inh – C. albicans TPT1 enzyme inhibition; inhibition, % at 5 µM; recombinant caTPT1, FP RNA substrate dephosphorylation; 300,000 tested, 0.81% active;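 active = inhibition above the mean of all tested compounds plus 3 SD, set per screening campaign, cut at about 24% in these data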;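 also: plate controls were DMSO alone for no effect and ferristatin control at 100 nM for full effect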
Rpn11 confirm – confirmation of human proteasome Rpn11 inhibitors; AID 602318; shares compounds with Rpn11 inh; inhibition, % at 20 µM; purified human 26S proteasome, Ub4-pepOG fluorescence polarization; proteasome pretreated with epoxomicin; 1,900 tested, 29% active; in the data active = inhibition above about 40%
MMP-2 counter-1 – blocks human MMP-2, flagging nonselective RPN11 hits; inhibition, % at 20 µM; recombinant MMP-2, FRET peptide cleavage fluorescence; shares compounds with Rpn11 inh; AID 602330; 1,900 tested, 4% active; in the data active = inhibition above about 40%;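 also: human MMP-2 activated beforehand with APMA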
Thrombin inh – thrombin (bovine) inhibition counter-screen; bovine thrombin cleavage of Ub4-pepOG, fluorescence polarization; inhibition, % at 20 µM; shares compounds with Rpn11 inh; AID 602333; 1,900 tested, 13% active;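 active = mean inhibition at least 40% at 20 µM, or signal 3 deviations below plate average, so some actives read negative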;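 also: plate controls were thrombin with DMSO for no effect and buffer wells lacking thrombin for full effect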
Rin1-Abl confirm – confirmation of inhibitors of human Rin1-Abl interaction | AID 602124 | shares compounds with Rin1 Abl inh | inhibition, % at 7.35 µM | TR-FRET Rin1-Abl binding, purified proteins | 1,300 tested, 49% active
GFP quencher – quenches GFP fluorescence, counter-screen for Rin1-Abl inhibitors | shares compounds with Rin1 Abl inh | inhibitors/quenchers counterscreen | inhibition, % at 6.75 µM | 1,300 tested, 8.5% active | AID 602125;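 also: ABL1-eGFP fusion protein alone without its partner RIN1-SBP; 0% = protein with vehicle and 100% = wells lacking protein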
GFP quench DR – GFP fluorescence interference dose response | shares compounds with Rin1 Abl inh | GFP fluorescence interference/quenching counterscreen | 230 tested, under 10 active | IC50, µM; call rule not given here;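 also: ABL1-eGFP fusion protein alone without its RIN1 binding partner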
CSN5 deneddyl – validation of inhibitors of human CSN-mediated cullin deneddylation | inhibition, % at 16.6 µM | shares compounds with CSN deneddyl inh | AID 720654 | Csn5 deneddylation of SCF-Nedd8OG, fluorescence polarization, 90 min | 540 tested, 62% active; in the data active = inhibition above about 50%;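 also: 0% = DMSO with enzyme and 100% = no enzyme wells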
MMP-2 counter-2 – MMP-2 (human) inhibition, counter-screen for CSN hits | shares compounds with CSN deneddyl inh | recombinant MMP-2, FRET substrate fluorescence, 60 min | inhibition, % at 16.6 µM | 540 tested, 33% active;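 active = corrected plate-normalized z-score of 5 or more, or -5 or less, or inhibition of 15% or more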;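 also: plate controls were DMSO wells with enzyme for no effect and buffer wells lacking MMP-2 for full effect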
Thrombin counter – thrombin (bovine) inhibition, counter-screen for CSN hits. shares compounds with CSN deneddyl inh. bovine thrombin cleavage of Ub4-pepOG, fluorescence polarization. inhibition, % at 16.6 µM. 540 tested, 49% active;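 active = inhibition at or above a set limit, with a fluorescence interference ratio between 0.5 and a set maximum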
* hit, by the source's call; . = no result shown. A selection: hits, their analogues and other compounds. The true share with any hit is near 2.4%. Rule as the data show it, unless noted: active = inhibition above about 6.5%; inactive = the rest.

SMILES	HNF4A DNA FP	Rin1 Abl inh	Neddylation inh	Rpn11 inh	CSN deneddyl inh	TPT1 inh	Rin1-Abl confirm	GFP quencher	others
Cc1ncoc1C(=O)NCC1=C(c2ccc(S(C)(=O)=O)cc2)C[C@@H]2CC[C@H]1N2Cc1ccco1	-1	-1	-6	2	2	.	.	.
Oc1ccccc1/C=N/NP(=S)(c1ccccc1)c1ccccc1	3	1	9	-3	-1	-2	.	.
[N-]=[N+]=NCCN1CCC(O)CCC1=O (stereo not given)	3	-2	-3	0	1	-1	.	.
Cc1ccccc1NC(=NCCCN1CC1)Nc1ccccc1C	174	-1	6	92*	117*	.	.	.	Rpn11 confirm=99*;MMP-2 counter-1=-128;Thrombin inh=52*;CSN5 deneddyl=-59;MMP-2 counter-2=26*;Thrombin counter=29*
C[C@]12CCC3C(C(=O)C[C@H]4C[C@@H](O)CC[C@]34C)C1CCC2=O (stereo not given in full)	0	21*	-1	-1	-3	.	20*	-1	GFP quench DR=>68
COc1ccc(C(c2nnnn2-c2ccc3c(c2)OCCO3)N2CCC(n3c(=O)[nH]c4ccccc43)CC2)cc1 (stereo not given)	1	7	3	4	0	.	.	.
O=C1NC(=S)N(c2ccccc2)C(=O)/C1=C/c1ccco1	-43	4	-16	76*	53*	12	.	.	Rpn11 confirm=90*;MMP-2 counter-1=61*;Thrombin inh=24;MMP-2 counter-2=46*;Thrombin counter=39
NCCc1cc(O)c(O)cc1O	-13	39*	0	-15	19	.	41*	8.7*
Fc1ccccc1CCNCc1ccccc1	-2	8.8*	2	-9	-18	3	1	-1
Cc1nn(CC(C)C)c(Cl)c1C(=O)NC1CCCCC1	3	1	14	-7	2	.	.	.
CCC(c1nnnn1-c1ccc(OC)cc1)N1CCC(n2c(=O)[nH]c3ccccc32)CC1 (stereo not given)	4	6	2	4	-2	.	.	.
O=C1NC2NC(=O)N([N+](=O)[O-])C2N1 (stereo not given)	2	8.7*	7	-5	-6	-1	8.6*	0
O=C(O)C1C2c3ccccc3C(O)C1(C(=O)O)c1ccccc12 (stereo not given)	-4	0	3	0	-1	.	.	.
O=C1NCN(c2ccccc2)C12CCN(C(c1ccccc1OC(F)(F)F)c1nnnn1C1CCCC1)CC2 (stereo not given)	0	3	1	2	6	.	.	.
O=C(Cc1ccccc1F)N1CCN(CC(=O)N2CCCC2)CC1	3	1	7	-4	2	.	.	.
Cc1ccccc1NC(=O)c1cc(-c2ccccc2)n(CCCN2CCOCC2)c1C	2	7	6	9	3	-3	.	.
CCOC(=O)C(C)Oc1cc(C)cc2oc(=O)c3c(c12)CCCC3 (stereo not given)	3	5	.	0	0	-4	.	.
CCCCCN1C(=O)c2ccccc2[C@@]2(C(=O)OCC)Cc3cc(OC)ccc3[C@@H]12	1	.	10	.	0	.	.	.
CC1=C(C)CN2CC(C#N)=C(N)C2C1 (stereo not given)	-7	3	0	-13	-7	.	.	.
Oc1ccc(/C=N/NP(=S)(c2ccccc2)c2ccccc2)c(O)c1O	-6	16*	-18	-2	0	-1	9.0*	5
COc1cc2c(ccc3cc(OC)c(OC)c(O)c32)cc1O	-48	21*	19	.	35	-1	17*	6	GFP quench DR=>68
Cc1cccc(NC(=O)COC(=O)c2cc(C)n(C3CC3)c2C)c1	2	2	-10	1	-2	.	.	.
COc1ccc(CCN)cc1O	-2	1	1	-3	-3	1	.	.
CCCCCc1cc(O)c2c3c(c(=O)oc2c1)CN(C)CC3	-1	8.0*	-8	-4	6	-1	-4	-1
O=c1[nH]c2ccccc2n1C1CCN(C(c2ccnc3ccccc23)c2nnnn2-c2ccc3c(c2)OCCO3)CC1 (stereo not given)	-3	45*	-10	13	0	.	32*	0	GFP quench DR=>67
SMILES	HNF4A DNA FP	Rin1 Abl inh	Neddylation inh	Rpn11 inh	CSN deneddyl inh	TPT1 inh	Rin1-Abl confirm	GFP quencher	others
C=CCN1CCc2cccc3c2[C@H]1Cc1ccc(O)c(O)c1-3	2	8.5*	30	-7	-2	-4	7.1*	11*
O=C(O)CCCCC1SCC2NC(=O)NC21 (stereo not given)	1	86*	-6	1	3	-2	92*	0	GFP quench DR=>68
CCOC(=O)c1c(-n2c(C)cc(C=C3C(=O)NC(=S)NC3=O)c2C)sc2c1CCCC2	-6	-4	-10	43*	49*	20	.	.	Rpn11 confirm=35;MMP-2 counter-1=23;Thrombin inh=17;CSN5 deneddyl=83*;MMP-2 counter-2=31*;Thrombin counter=12
COc1ccc(-n2nnnc2C(CCSC)N2CCC(n3c(=O)[nH]c4ccccc43)CC2)cc1 (stereo not given)	-2	13*	2	5	-2	.	8.2*	-1
CC(=O)C1C(N2CC2)CC2C3CC=C4CC(O)CCC4(C)C3CCC21C (stereo not given)	2	7	6	7	1	.	.	.
COCCCn1c(N)c(C(=O)NCCC(C)C)c2nc3ccccc3nc21	2	22*	.	6	37*	2	2	-1
